One may read the MIC as the least concentration at which growth counts as inhibited.

Each structure is given as a SMILES string. Values after ≈ are worked out from the molar mass of the structure shown.

Data on twelve compounds can be found in ChEMBL document CHEMBL1149761, “New triazole and triazolothiadiazine derivatives as possible antimicrobial agents” (2008).

One experiment deals with Micrococcus luteus. Briefly: Antibacterial activity against Micrococcus luteus NRLL B-4375 by microdilution broth susceptibility assay. Type of experiment: functional. (In general: In broth dilution the organism is exposed to a series of concentrations in liquid medium.)
In another experiment the test system is Bacillus cereus. Put plainly: Antibacterial activity against Bacillus cereus NRRL B-3711 by microdilution broth susceptibility assay. Type of experiment: functional.
In another experiment the test system is Proteus vulgaris. Briefly: Antibacterial activity against Proteus vulgaris NRRL B-123 by microdilution broth susceptibility assay. Format: functional.
The test system of a further experiment is Salmonella typhimurium. Briefly: Antibacterial activity against Salmonella Typhimurium NRRL B-4420 by microdilution broth susceptibility assay. Format: functional, Salmonella enterica subsp. enterica serovar Typhimurium. As to conditions: Salmonella enterica.
In the next experiment the test system is Staphylococcus aureus. Put plainly: Antibacterial activity against Staphylococcus aureus NRRL B-767 by microdilution broth susceptibility assay. Format: functional.
Another experiment concerns Escherichia coli. Put plainly: Antibacterial activity against Escherichia coli NRRL B-3704 by microdilution broth susceptibility assay. Format: functional.
The test system of a further experiment is Candida albicans. Put plainly: Antifungal activity against Candida albicans isolate by broth dilution antifungal susceptibility test. Format: functional. In a few lines:
(§1)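 Clinical Candida isolates obtained from Osmangazi University, Faculty of Medicine. Tested by the microbroth dilution method alongside bacterial strains.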

A further experiment has as its system Nakaseomyces glabratus. Put plainly: Antifungal activity against Candida glabrata isolate by broth dilution antifungal susceptibility test. Type of experiment: functional. In a few lines:
as §1

For the compound `S=c1[nH]nc(Cc2c[nH]c3ccccc23)n1/N=C/c1ccccc1`, the MIC against Micrococcus luteus turned out to be 250 µg/mL (≈ 750 µM); with Bacillus cereus it was 250 µg/mL (≈ 750 µM); in the experiment with Proteus vulgaris, 62.5 µg/mL (≈ 187 µM); against Salmonella typhimurium, 62.5 µg/mL (≈ 187 µM); against Staphylococcus aureus, 125 µg/mL (≈ 375 µM); in the experiment on Escherichia coli, 125 µg/mL (≈ 375 µM). Further, the MIC in the experiment with Candida albicans and against Nakaseomyces glabratus was 125 µg/mL (≈ 375 µM) throughout.

Regarding `Cc1ccc(/C=N/n2c(Cc3c[nH]c4ccccc34)n[nH]c2=S)cc1`, the MIC in the experiment with Micrococcus luteus worked out at 62.5 µg/mL (≈ 180 µM); in the experiment with Bacillus cereus, 125 µg/mL (≈ 360 µM); in the experiment with Proteus vulgaris it was 62.5 µg/mL (≈ 180 µM); with Salmonella typhimurium, 125 µg/mL (≈ 360 µM); in the experiment with Staphylococcus aureus it was 125 µg/mL (≈ 360 µM); with Escherichia coli, 250 µg/mL (≈ 720 µM). The MIC was 250 µg/mL (≈ 720 µM) with Candida albicans and 125 µg/mL (≈ 360 µM) against Nakaseomyces glabratus.

Regarding `CN(C)c1ccc(/C=N/n2c(Cc3c[nH]c4ccccc34)n[nH]c2=S)cc1`, the MIC in the experiment on Micrococcus luteus stood at 125 µg/mL (≈ 332 µM); with Bacillus cereus, 125 µg/mL (≈ 332 µM); with Proteus vulgaris, 125 µg/mL (≈ 332 µM); in the experiment with Salmonella typhimurium, 62.5 µg/mL (≈ 166 µM); with Staphylococcus aureus it was 250 µg/mL (≈ 664 µM); in the experiment on Escherichia coli it was 125 µg/mL (≈ 332 µM). Besides, the MIC against Candida albicans and against Nakaseomyces glabratus was 250 µg/mL (≈ 664 µM) throughout.

For `Clc1ccc(C2=Nn3c(Cc4c[nH]c5ccccc45)nnc3SC2)cc1`, the MIC was determined as 62.5 µg/mL (≈ 165 µM) in the experiment with Micrococcus luteus; 125 µg/mL (≈ 329 µM) against Bacillus cereus; 250 µg/mL (≈ 658 µM) with Proteus vulgaris; 125 µg/mL (≈ 329 µM) in the experiment with Salmonella typhimurium; 125 µg/mL (≈ 329 µM) in the experiment with Staphylococcus aureus; 125 µg/mL (≈ 329 µM) in the experiment on Escherichia coli. Moreover, the values for the MIC with Candida albicans and in the experiment with Nakaseomyces glabratus were 125 µg/mL (≈ 329 µM) and 250 µg/mL (≈ 658 µM), respectively.

Regarding `c1ccc(C2=Nn3c(Cc4c[nH]c5ccccc45)nnc3SC2)cc1`, the minimum inhibitory concentration (MIC) is 62.5 µg/mL (≈ 181 µM) in the experiment on Micrococcus luteus; 125 µg/mL (≈ 362 µM) in the experiment with Bacillus cereus; 62.5 µg/mL (≈ 181 µM) in the experiment on Proteus vulgaris; 62.5 µg/mL (≈ 181 µM) with Salmonella typhimurium; 62.5 µg/mL (≈ 181 µM) against Staphylococcus aureus; 250 µg/mL (≈ 724 µM) in the experiment on Escherichia coli. Further, the MIC against Candida albicans and against Nakaseomyces glabratus was 125 µg/mL (≈ 362 µM) in each case.

On to `CN(C)c1ccc(C2=Nn3c(Cc4c[nH]c5ccccc45)nnc3SC2)cc1`, for which the MIC is 62.5 µg/mL (≈ 161 µM) against Micrococcus luteus; 125 µg/mL (≈ 322 µM) with Bacillus cereus; 125 µg/mL (≈ 322 µM) in the experiment on Proteus vulgaris; 12.5 µg/mL (≈ 32.2 µM) against Salmonella typhimurium; 250 µg/mL (≈ 644 µM) against Staphylococcus aureus; 125 µg/mL (≈ 322 µM) with Escherichia coli. The results for the MIC in the experiment on Candida albicans and against Nakaseomyces glabratus were 125 µg/mL (≈ 322 µM) and 250 µg/mL (≈ 644 µM), respectively.

As to `Cc1ccc(C2=Nn3c(Cc4c[nH]c5ccccc45)nnc3SC2)cc1`, the MIC with Micrococcus luteus came to 62.5 µg/mL (≈ 174 µM); with Bacillus cereus, 250 µg/mL (≈ 695 µM); in the experiment on Proteus vulgaris, 125 µg/mL (≈ 348 µM); in the experiment on Salmonella typhimurium, 62.5 µg/mL (≈ 174 µM); with Staphylococcus aureus, 125 µg/mL (≈ 348 µM); in the experiment on Escherichia coli, 125 µg/mL (≈ 348 µM). The results for the MIC in the experiment on Candida albicans and in the experiment with Nakaseomyces glabratus were 250 µg/mL (≈ 695 µM) and 62.5 µg/mL (≈ 174 µM), respectively.

In the case of `S=c1[nH]nc(Cc2c[nH]c3ccccc23)n1/N=C/c1ccc(Cl)cc1`, the MIC in the experiment with Micrococcus luteus was 62.5 µg/mL (≈ 170 µM); in the experiment with Bacillus cereus, 250 µg/mL (≈ 680 µM); against Proteus vulgaris, 125 µg/mL (≈ 340 µM); in the experiment on Salmonella typhimurium it was 62.5 µg/mL (≈ 170 µM); in the experiment on Staphylococcus aureus, 125 µg/mL (≈ 340 µM); in the experiment on Escherichia coli, 125 µg/mL (≈ 340 µM). Also, the MIC in the experiment on Candida albicans stood at 125 µg/mL (≈ 340 µM); with Nakaseomyces glabratus, 250 µg/mL (≈ 680 µM).

With `CC(=O)N1CCN(c2ccc(OCC3COC(Cn4ccnc4)(c4ccc(Cl)cc4Cl)O3)cc2)CC1` (stereo not drawn) [KETOCONAZOLE], the MIC in the experiment on Candida albicans and in the experiment on Nakaseomyces glabratus was 62.5 µg/mL (≈ 118 µM) throughout.

On to `O=[N+]([O-])c1ccc(/C=N/n2c(Cc3c[nH]c4ccccc34)n[nH]c2=S)cc1`, for which the MIC amounted to 125 µg/mL (≈ 330 µM) against Micrococcus luteus; 250 µg/mL (≈ 661 µM) in the experiment with Bacillus cereus; 125 µg/mL (≈ 330 µM) against Proteus vulgaris; 125 µg/mL (≈ 330 µM) with Salmonella typhimurium; 250 µg/mL (≈ 661 µM) in the experiment on Staphylococcus aureus; 125 µg/mL (≈ 330 µM) against Escherichia coli. Also, the MIC with Candida albicans and against Nakaseomyces glabratus was 125 µg/mL (≈ 330 µM) in each case.

For the compound `O=[N+]([O-])c1ccc(C2=Nn3c(Cc4c[nH]c5ccccc45)nnc3SC2)cc1`, the MIC with Micrococcus luteus was determined as 125 µg/mL (≈ 320 µM); against Bacillus cereus, 250 µg/mL (≈ 640 µM); with Proteus vulgaris, 125 µg/mL (≈ 320 µM); in the experiment on Salmonella typhimurium it was 250 µg/mL (≈ 640 µM); in the experiment on Staphylococcus aureus it was 125 µg/mL (≈ 320 µM); with Escherichia coli, 125 µg/mL (≈ 320 µM). Further, the MIC against Candida albicans and against Nakaseomyces glabratus was 125 µg/mL (≈ 320 µM) each time.

With `O=C(N[C@H](CO)[C@H](O)c1ccc([N+](=O)[O-])cc1)C(Cl)Cl` [CHLORAMPHENICOL], the MIC in the experiment on Micrococcus luteus was found to be 1.95 µg/mL (≈ 6.03 µM); with Bacillus cereus it was 125 µg/mL (≈ 387 µM); against Proteus vulgaris, 0.97 µg/mL (≈ 3 µM); in the experiment with Salmonella typhimurium it was 0.97 µg/mL (≈ 3 µM); in the experiment on Staphylococcus aureus, 62.5 µg/mL (≈ 193 µM); in the experiment with Escherichia coli, 62.5 µg/mL (≈ 193 µM).
